Assays:
[1] = melting temperature; fluorescence melt of hairpins on a sequencing array, two-state fit, raised by 9.35 °C to match UV melts; settings: sodium 0.088 M
How it was run: (§1)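 Bootstrapped two-state fits yielded melting temperature and folding enthalpy for library hairpins. Cy3 fluorescence, with annealed Cy3 and quencher oligos, was imaged on a sequenced MiSeq flow cell in 50 mM Na-HEPES pH 8.0, 25 mM NaCl in 2.5 °C steps up to 60 °C, and normalised to pre-quench Cy3 and to control constructs. Four replicates were combined by inverse variance, and fitted temperatures were raised by 9.35 °C to match UV melts.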

[2] = folding enthalpy; higher = less favourable; fluorescence melt of hairpins on a sequencing array, two-state fit; settings: sodium 0.088 M
How it was run: as §1

| Sequence | Tm [1] [°C] | folding enthalpy [2] [kcal/mol] |
| --- | --- | --- |
| GCGGCGCGAAAGCTCTGC ((.(.((....)).).)) | 47.4 | -22.9 |
| GAGGGGAAACCCTC (((((....))))) | 54 | -24.7 |
| GCTGATGGAAACATTAGC (((.(((....))).))) | 46.5 | -37.4 |
| CGGCACGGAAACGTCCCG (((.(((....))).))) | 42 | -26 |
| GGGTATCGAAAGATGCCC (((.(((....))).))) | 58.2 | -58.7 |
| GCATCGCGAAAGCTAGGC ((.(.((....)).).)) | 42.8 | -14 |
| GACTACGAAAGTAGGGTC ((((((....)))..))) | 46.7 | -16.5 |
| GATCAGCTCCCTGATC ((((((....)))))) | 49.1 | -32.3 |
| GATCGGTCAGCCGATC ((((((....)))))) | 59.8 | -41.8 |
| GATCAAGCTTTTGATC ((((((....)))))) | 44.5 | -34.8 |
| GATCCTATCAGGATC ((((((...)))))) | 57.2 | -35.7 |
| GTAACGAAAGTTAC (((((....))))) | 55 | -26.1 |
| GATCACGAAAGTGTGATC ((((((....)))..))) | 47.9 | -27 |
| GCTTCCGAAAGGAGAAGC ((((((....)))..))) | 45.7 | -25.6 |
| GGCACCTCGAAAGAGGCC (((..(((....)))))) | 38.2 | -12.2 |
| GCTCTCGGAAACGAGGGC ((.((((....)))).)) | 58.7 | -40 |
| GCCCTTGGAAACAAGGAC (.(((((....))))).) | 40.1 | -17.5 |
| GTGGTCGAAAGACGCAC ((((((....))).))) | 49.3 | -16.3 |
| GATCCCAGCCGGGATC ((((((....)))))) | 64.2 | -32.8 |
| GAACTGCGAAAGCATTC (((.(((....)))))) | 30.9 | -11.7 |
| GCAGCGCGAAAGCTCTGC ((((.((....)).)))) | 62 | -31.9 |
| GATGGTGGAAACATCGTC ((.(.((....)).).)) | 47.8 | -22 |
| GAAAAACGAAAGTTGTTC (((.(((....))).))) | 33.6 | -19.6 |

| Sequence | Tm [1] [°C] | folding enthalpy [2] [kcal/mol] |
| --- | --- | --- |
| GCGTAACGAAAGTTCCGC (((.(((....))).))) | 52.7 | -33.4 |
| GCCGTGCGAAAGCTCTGC ((.(.((....)).).)) | 37.7 | -12.2 |
| GATCTCACATGAGATC ((((((....)))))) | 52.5 | -40.1 |
| GATCCGGTGTCGGATC ((((((....)))))) | 57.6 | -37.2 |
| GTACGTGGAAACACGTGC (.(((((....))))).) | 54.2 | -28 |
| GTGTTCGAAAGAACAC ((((((....)))))) | 68.6 | -31.5 |
| GGCTAAGGAAACTTAGCC (((((((....))))))) | 60.8 | -37.7 |
| GACAACCGAAAGGTAGTC (((.(((....))).))) | 51.3 | -33 |
| GCGTCAAAACGC ((((....)))) | 51.6 | -21.2 |
| GGGAATGGAAACATCCCC (((.(((....))).))) | 42.2 | -24.7 |
| GATCAATGGGTTGATC ((((((....)))))) | 48.3 | -35.5 |
| GATGACGGAAACGTTGTC ((..(((....)))..)) | 36.1 | -28.5 |
| GAAACTGGAAACAGTTCC (.(((((....))))).) | 35.2 | -19.3 |
| GACACCGAAAGGTTAGTC ((((((....)))..))) | 37.5 | -20.4 |
| GCCCCGCGAAAGCGTAGC ((..(((....)))..)) | 35.8 | -9.13 |
| GAGCTCCCGAAAGGGCTC (((..(((....)))))) | 44.4 | -17.7 |
| GATCTAGCGATAGATC ((((((....)))))) | 46 | -34.7 |
| GTAGATGCGAAAGCATAC (((..(((....)))))) | 31.1 | -11.9 |
| GATCTACTGTTAGATC ((((((....)))))) | 40.9 | -32.4 |
| CTGGAGAAATCCAG (((((....))))) | 43.6 | -27.1 |
| GTTGGCGAAAGCCAAAAC ((((((....)))..))) | 41.5 | -10.5 |
| GATCGGGCGCCGATC ((((((...)))))) | 55 | -46.3 |
| GTTGGCGGAAACACCAAC (((((.(....).))))) | 47.4 | -36 |

| Sequence | Tm [1] [°C] | folding enthalpy [2] [kcal/mol] |
| --- | --- | --- |
| GCGACGCTCGC ((((...)))) | 50 | -15.3 |
| GTCCGCGAAAGCGCGAC ((((((....))).))) | 56.9 | -20.7 |
| GCTCTCGAAAGAGGAAGC ((((((....)))..))) | 38.4 | -18.8 |
| GCCGACGAAAGTCTGGGC ((((((....)))..))) | 54.6 | -27.6 |
| GGAGCGACGAAAGTCTCC (((..(((....)))))) | 36.6 | -13.9 |
| GGATGAGGAAACTTGTCC (((..((....))..))) | 31.1 | -24.4 |
| GGGCTAACGAAAGTTCCC (((..(((....)))))) | 34.9 | -16.7 |
| GTTCAGGCGAAAGCCAAC (((..(((....)))))) | 26.1 | -8.95 |
| CCCTGGAAACAGGG (((((....))))) | 56.9 | -20 |
| GCAAGCGGAAACGTTTGC ((((.((....)).)))) | 53.5 | -38.5 |
| GAGGTCCGAAAGGATCTC (((.(((....))).))) | 59.6 | -37.9 |
| GTTCTCGGAAACGAAAAC (((.(((....))).))) | 29.3 | -20 |
| GAGCTGCGAAAGCACCTC (((.(((....))).))) | 39.7 | -17 |
| GACGGCGAAAGCCGCGTC ((((((....)))..))) | 50.9 | -8.52 |
| GGCCCAGGAAACCAGGCC ((((..(....)..)))) | 47 | -31.6 |
| GACATCGCGAAAGCGGTC (((..(((....)))))) | 34.8 | -11.6 |
| GATCTTGCTCAAGATC ((((((....)))))) | 48.3 | -39.4 |
| GTGACGACGAAAGTCCAC (((..(((....)))))) | 38.2 | -13 |
| GCAGGCGGAAACGCCCGC ((.((((....)))).)) | 59.3 | -15.8 |
| GTGCATGGAAACATACAC (((.(((....))).))) | 39.3 | -35 |
| GGGCTTGGAAACAAGCTC (.(((((....))))).) | 54.9 | -31.2 |
| GGCTGCGAAAGCAAAGCC ((((((....)))..))) | 61.3 | -24.7 |
| GGTATCGAAAGATCAACC ((((((....)))..))) | 27 | -12.9 |

| Sequence | Tm [1] [°C] | folding enthalpy [2] [kcal/mol] |
| --- | --- | --- |
| GCGCTGCGAAAGCATAGC ((..(((....)))..)) | 52.7 | -22.7 |
| GACGTCCGAAAGGATGTC (((.(((....))).))) | 60.1 | -42.9 |
| GAGGCCACGAAAGTGCTC (((..(((....)))))) | 32 | -10.9 |
| GTCGCCGAAAGGCGGGAC ((((((....)))..))) | 41 | -6.81 |
| GGTAACGAAAGTTCCACC ((((((....)))..))) | 33.3 | -12.3 |
| GCGTGGCGAAAGCGATGC ((.(.((....)).).)) | 55.7 | -25.3 |
| GATCGCGAAAGCGTTATC ((((((....)))..))) | 28.1 | -15 |
| GTTCGTCGAAAGACCAAC (((.(((....))).))) | 30.9 | -15.9 |
| GATCCACCCCTGGATC ((((((....)))))) | 49.9 | -37.2 |
| CGATCGAAAGATCG (((((....))))) | 59.9 | -30.4 |
| GATCCGCGACCGGATC ((((((....)))))) | 54.8 | -38.4 |
| GATCCTTGCGAGGATC ((((((....)))))) | 54.8 | -49.1 |
| GCCACGTCGAAAGACGGC (((..(((....)))))) | 49.5 | -10.8 |
| GCGTATTTACGC ((((....)))) | 54.5 | -26.7 |
| GGTCCCGAAAGGGCTACC ((((((....)))..))) | 39.8 | -10.9 |
| GTGAGCACGAAAGTGCAC (((..(((....)))))) | 60.1 | -8.71 |
| GGATCGGGAAACCGATTC (.(((((....))))).) | 50.6 | -26.6 |
| GCCCCGTCGAAAGACGGC (((..(((....)))))) | 34.4 | -4.65 |
| GCCAAGCGAAAGCACGGC (((..((....))..))) | 57.4 | -30.4 |
| GATCTAAGGTAGATC ((((((...)))))) | 37.6 | -20.8 |
| GCCCCTGGAAACAGGGAC (.(((((....))))).) | 51.1 | -13.9 |
| GCGGACGCGAAAGCGCGC (((..(((....)))))) | 62 | -17.1 |
| GCTGACCGAAAGGTAGC (((.(((....)))))) | 51.7 | -25.5 |

— the array DNA melting data of Ke et al. (doi:10.1101/2024.01.08.574731)
